Reference: article PMC2687631 (Yonsei Medical Journal, 2006)

Assays:
hPTH/PTHrp receptor = conditions: LLC-PK cells stably expressing a high level of the hPTH/PTHrp receptor; cited from earlier work
mice = conditions: cited from earlier work
animals and humans = conditions: cited from earlier work
ovariectomized rat model = assay: Femoral length and cross-sectional diameter at mid-diaphysis; assay type: in vivo, Sprague-Dawley rats; conditions: ovx rats, subcutaneous for 5 weeks; p<0.05 vs. OVX
Method in brief: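 Female Sprague-Dawley rats were ovariectomized at 10 weeks (sham group unoperated), left untreated for 4 weeks, then dosed daily s.c. for 5 weeks with test compound (30 nM/kg), rhPTH(1-84) (8 nM/kg) or 0.9% saline vehicle, seven per group. Left femur length (greater trochanter to intercondylar fossa) and mid-diaphysis AP/ML diameters measured by digital caliper. Means and SD; ANOVA with Bonferroni.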

## PTH (1-14): N-terminal fragment 1-14 of parathyroid hormone (SVSEIQLMHNLGKH; Parathyroid hormone; UniProt P01270 32-45, looked up, fragment)
hPTH/PTHrp receptor
  cAMP formation relative to PTH (1-34): about 10^-3 folds

## PTH (1-31): PTH (1-31) fragment
mice
  Potency in stimulating bone resorption parameters vs PTH (1-34): less potent
  Potency on bone formation vs PTH (1-34): as potent as PTH (1-34)

B1: PTH: parathyroid hormone, low dose, intermittently administered (protein, UniProt P01270 32-115, looked up)
Parathyroid hormone: SVSEIQLMHNLGKHLNSMERVEWLRKKLQDVHNFVALGAPLAPRDAGSQRPRKKEDNVLVESHEKSLGEADKADVNVLTKAKSQ
modifications: Parathyroid hormone
Animals and humans
  Anabolic effect / bone mass (in words): significant increase in bone mass

B2: rhPTH (1-84): recombinant human PTH (1-84), donated by the Mogam Biotechnology Research Institute (protein, UniProt P01270 32-115, looked up)
Parathyroid hormone: B1 Parathyroid hormone
modifications: Parathyroid hormone
Ovariectomized rat model
  Femoral length (in words): significantly increased length
